Results: ChEMBL document CHEMBL4316599, “Synthesis, in vitro and in vivo biological evaluation of substituted 3-(5-imidazo[2,1-b]thiazolylmethylene)-2-indolinones as new potent anticancer agents” (Eur J Med Chem, 2019)
Active and inactive are the calls of the source. No cut-off for these calls is given here.

How the values were obtained:
K562 [1] = experiment: Cell cycle arrest in human K562 cells assessed as mitotic index at 5 times IC50 by Giemsa staining-based assay (reference value: 3%); assay type: functional
Prostatic carcinoma cell = experiment: Cytotoxicity against human prostate cancer cells after 48 hrs by SRB assay; assay type: functional
How it was run: (§1)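 NCI-60 screen: single-dose pass at 10^-5 M, then a five-concentration assay from 10^-9 to 10^-4 M (highest 100 μM). Exposure was 48 h under standard NCI protocols. GI50, TGI and LC50 were derived per cell line and averaged by subpanel. Repeated tests are the mean of two experiments.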

HeLa [2] = experiment: Induction of apoptosis in human HeLa cells assessed as increase in caspase-9 activity at 50 to 250 nM after 24 hrs by Western blot analysis; assay type: functional, cell-based
How it was run: (§2)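 HeLa cells treated 24 h, washed in ice-cold PBS and lysed on ice 30 min. Lysates were spun at 15000 x g, 4 °C. 10 µg protein run on SDS-PAGE and blotted to PVDF. Blots were blocked in 5% BSA overnight at 4 °C and probed 2 h at room temperature. Detection by HRP-secondary and ECL, with bands normalized to β-actin as fold of untreated. Three independent experiments, one-way ANOVA/Dunnett.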

HeLa [3] = experiment: Induction of ROS generation in human HeLa cells at 250 nM after 12 to 24 hrs by H2-DCFDA staining-based assay; assay type: functional, cell-based
How it was run: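 HeLa cells treated 6, 12, 24 or 48 h, then loaded with H2-DCFDA and analysed by flow cytometry for ROS. Mean ± SEM of three independent experiments, compared against control.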

HeLa [4] = experiment: Cell cycle arrest in human HeLa cells assessed as reduction in accumulation of cells at G1 phase up to 1000 nM after 24 hrs by propidium iodide staining-based flow cytometric analysis; assay type: functional
How it was run: (§3)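 Cells exposed to a range of concentrations for 24 h (HeLa at 5×10^5 cells), then fixed in ice-cold 70% ethanol. Lysis buffer with RNase A and 0.1% Triton X-100 was applied before PI staining. DNA content was read by flow cytometry and G1/S/G2/M fractions taken from DNA histograms. Mean ± SEM of two independent experiments.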

B16-BL6 [5] = experiment: Antitumor activity mouse B16-BL6 cells implanted in C57BL/6 mouse assessed tumor growth inhibition at 15 mg/kg, ip dosed every other day for 18 days relative to control; assay type: functional; details: 432 h, read-out: TGI
How it was run: (§4)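 Syngeneic allograft: C57BL/6 mice, six weeks old, given 2.5×10^5 BL6-B16 or E0771 cells subcutaneously in the dorsolateral flank in PBS. Dosing began at about 100 mm³. Test compound or reference was given intraperitoneally every other day in 50 μL DMSO, with DMSO vehicle controls. Tumor volume was compared with the vehicle group, 5 animals per group, mean ± SEM, by 2-way ANOVA with Bonferroni correction.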

K562 [6] = experiment: Cell cycle arrest in human K562 cells assessed as mitotic index at IC50 by Giemsa staining-based assay (reference value: 3%); assay type: functional
[7] = Cytotoxicity against human PHA-stimulated PBL after 72 hrs by MTT assay; assay type: cell-based; details: PHA-stimulated peripheral blood lymphocytes (PBL)
How it was run: (§5)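 Lymphocytes from healthy donors were isolated on a Lymphoprep gradient and held overnight in RPMI-1640 with 10% FBS. Non-adherent cells were set at 5×10^5 cells/mL, either resting or stimulated with 2.5 μg/mL PHA. Cells were exposed to a range of compound concentrations for 72 h and viability read by MTT. GI50 is the mean ± SEM of three separate experiments.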

B16-BL6 [8] = experiment: Antitumor activity mouse B16-BL6 cells implanted in C57BL/6 mouse assessed tumor growth inhibition at 7.5 mg/kg, ip dosed every other day for 18 days relative to control; assay type: functional; details: 432 h, read-out: TGI; how it was run: as §4
HeLa [9] = experiment: Cell cycle arrest in human HeLa cells assessed as reduction in accumulation of cells at S phase up to 1000 nM after 24 hrs by propidium iodide staining-based flow cytometric analysis; assay type: functional; how it was run: as §3
Breast carcinoma cell = experiment: Cytotoxicity against human breast cancer cells after 48 hrs by SRB assay; assay type: functional; how it was run: as §1
[10] = Cytotoxicity against human PBL after 72 hrs by MTT assay; assay type: cell-based; details: peripheral blood lymphocytes (PBL); how it was run: as §5
E0771 [11] = experiment: Antitumor activity mouse E0771 cells implanted in C57BL/6 mouse assessed tumor growth inhibition at 15 mg/kg, ip dosed every other day for 20 days relative to control; assay type: functional; details: 480 h, read-out: TGI; how it was run: as §4
A549 [12] = experiment: Cell cycle arrest in human A549 cells assessed as reduction in accumulation of cells at S phase up to 600 nM after 24 hrs by propidium iodide staining-based flow cytometric analysis; assay type: functional; how it was run: as §3
HeLa [13] = experiment: Induction of apoptosis in human HeLa cells at 250 nM after 24 to 48 hrs by Annexin V-FITC/propidium iodide staining-based flow cytometric analysis; assay type: functional, cell-based
How it was run: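 HeLa cells exposed 24 or 48 h to 250, 500 or 1000 nM; annexin-V-FITC plus PI double staining for surface phosphatidylserine and DNA, measured by flow cytometry. Mean ± SEM of three independent experiments.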

Ovarian carcinoma cell = experiment: Cytotoxicity against human ovarian cancer cells after 48 hrs by SRB assay; assay type: functional; how it was run: as §1
A549 [14] = experiment: Cell cycle arrest in human A549 cells assessed as accumulation of cells at G2/M phase after 24 hrs by propidium iodide staining-based flow cytometric analysis; assay type: functional; how it was run: as §3
Tubulin (Bos taurus) = Tubulin (Bos taurus) (UniProt Q6B856+Q862L2+Q862F3); experiment: Inhibition of [3H]colchicine binding to bovine brain tubulin at 5 uM after 20 mins relative to control
How it was run: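 Reaction mixtures held 1 μM tubulin, 5 μM [³H]colchicine and test compound at 5 or 50 μM. Read-out was percent inhibition of colchicine binding.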

HeLa [15] = experiment: Induction of apoptosis in human HeLa cells assessed as decrease in Mcl-1 levels at 50 to 250 nM after 24 hrs by Western blot analysis; assay type: functional, cell-based; how it was run: as §2
HT-29 [16] = experiment: Cell cycle arrest in human HT-29 cells assessed as reduction in accumulation of cells at G1 phase up to 1000 nM after 24 hrs by propidium iodide staining-based flow cytometric analysis; assay type: functional; how it was run: as §3
HeLa [17] = experiment: Cell cycle arrest in human HeLa cells assessed as accumulation of cells at G2/M phase after 24 hrs by propidium iodide staining-based flow cytometric analysis; assay type: functional; how it was run: as §3
HT-29 [18] = experiment: Cell cycle arrest in human HT-29 cells assessed as reduction in accumulation of cells at S phase up to 1000 nM after 24 hrs by propidium iodide staining-based flow cytometric analysis; assay type: functional; how it was run: as §3
A549 [19] = experiment: Induction of apoptosis in human A549 cells at 25 nM after 24 to 48 hrs by Annexin V-FITC/propidium iodide staining-based flow cytometric analysis; assay type: functional, cell-based
How it was run: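 A549 cells treated 24 or 48 h at 12.5–100 nM, then double-stained with annexin-V-FITC and PI. Phosphatidylserine exposure was read by flow cytometry. Mean ± SEM of three independent experiments.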

E0771 [20] = experiment: Antitumor activity mouse E0771 cells implanted in C57BL/6 mouse assessed tumor growth inhibition at 7.5 mg/kg, ip dosed every other day for 20 days relative to control; assay type: functional; details: 480 h, read-out: TGI; how it was run: as §4
Melanoma cell line = experiment: Cytotoxicity against human melanoma cells after 48 hrs by SRB assay; assay type: functional; how it was run: as §1
[21] = read-out: LC50 (the source's name)

**Q.** With `O=C1Nc2c(ccc3ccccc23)C1=Cc1c(-c2ccncc2)nc2sccn12` as the compound, how does the Activity (K562 [1]) read?
**A.** Its Activity is 35%.

**Q.** And the GI50 (Prostatic carcinoma cell)?
**A.** The GI50 was 0.02 µM.

**Q.** What about the TGI (Prostatic carcinoma cell) of the same compound?
**A.** Its TGI is 55.9 µM.

**Q.** What about the CC50 (Prostatic carcinoma cell; [21]) of the same compound?
**A.** Its CC50 is 80.1 µM.

**Q.** And the Activity (HeLa [2])?
**A.** Its Activity is “Active”.

**Q.** And the Activity (HeLa [3])?
**A.** Its Activity is “Active”.

**Q.** What about the Activity (HeLa [4]) of the same compound?
**A.** The Activity was “Active”.

**Q.** What about the inhibition in vivo at 15 mg/kg (B16-BL6 [5]) of the same compound?
**A.** The inhibition in vivo at 15 mg/kg was 29.4%.

**Q.** And the Activity (K562 [6])?
**A.** Its Activity is 12%.

**Q.** And the GI50 at 72 h [7]?
**A.** Its GI50 at 72 h is 5.5 µM.

**Q.** And the inhibition in vivo at 7.5 mg/kg (B16-BL6 [8])?
**A.** Its inhibition in vivo at 7.5 mg/kg is 18%.

**Q.** What about the Activity (HeLa [9]) of the same compound?
**A.** Its Activity is “Active”.

**Q.** What about the GI50 (Breast carcinoma cell) of the same compound?
**A.** The GI50 was 0.04 µM.

**Q.** What about the LC50 (concentration killing 50% of cells) (Breast carcinoma cell) of the same compound?
**A.** Its LC50 (concentration killing 50% of cells) is 99 µM.

**Q.** What about the TGI (Breast carcinoma cell) of the same compound?
**A.** The TGI was 71.3 µM.

**Q.** And the GI50 at 72 h [10]?
**A.** The GI50 at 72 h was 4.5 µM.

**Q.** What about the inhibition in vivo at 15 mg/kg (E0771 [11]) of the same compound?
**A.** Its inhibition in vivo at 15 mg/kg is 56.8%.

**Q.** What about the Activity (A549 [12]) of the same compound?
**A.** Its Activity is “Active”.

**Q.** What about the Activity (HeLa [13]) of the same compound?
**A.** Its Activity is “Active”.

**Q.** And the GI50 (Ovarian carcinoma cell)?
**A.** The GI50 was 0.05 µM.

**Q.** What about the LC50 (50% lethal concentration) (Ovarian carcinoma cell) of the same compound?
**A.** The LC50 (50% lethal concentration) was 80 µM.

**Q.** What about the TGI (Ovarian carcinoma cell) of the same compound?
**A.** The TGI was 73.8 µM.

**Q.** What about the Activity (A549 [14]) of the same compound?
**A.** Its Activity is “Dose-dependent effect”.

**Q.** What about the inhibition (Tubulin (Bos taurus)) of the same compound?
**A.** Its inhibition is 25%.

**Q.** What about the Activity (HeLa [15]) of the same compound?
**A.** The Activity was “Active”.

**Q.** And the Activity (HT-29 [16])?
**A.** Its Activity is “Active”.

**Q.** And the Activity (HeLa [17])?
**A.** Its Activity is “Dose-dependent effect”.

**Q.** And the Activity (HT-29 [18])?
**A.** Its Activity is “Active”.

**Q.** What about the Activity (A549 [19]) of the same compound?
**A.** The Activity was “Active”.

**Q.** What about the inhibition in vivo at 7.5 mg/kg (E0771 [20]) of the same compound?
**A.** The inhibition in vivo at 7.5 mg/kg was 51.8%.

**Q.** What about the GI50 (Melanoma cell line) of the same compound?
**A.** The GI50 was 7.16 µM.

**Q.** And the TGI (Melanoma cell line)?
**A.** Its TGI is 72.9 µM.

**Q.** And the CC50 (Melanoma cell line; [21])?
**A.** Its CC50 is 95.3 µM.
